Screen size: about 96,000 compounds; about 140 (0.15%) were called active.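 How the source made its calls: active means mean replicate inhibition above about 25%, with at least 55% of replicates also reaching it (limit read from the data, passing the limit was not always enough); inconclusive means only one of those two conditions met; inactive means neither condition met.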 What follows is part of a selection rich in actives, with near analogues and random picks from the rest.
These molecules were tested against Lysine-specific demethylase 4C (Homo sapiens) (UniProt Q9H3R0) (assay: inhibitors of GASC-1 (KDM4C) histone demethylase, primary screen, biochemical, single concentration HTS (AID 720574)). Settings: GST-KDM4C 2-372, H3K9me3 peptide, LANCE TR-FRET; at 12.5 µM; stronger effect = higher value.
Procedure, shortened: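 Material: GST-tagged GASC-1 (JMJD2C) catalytic fragment, aa 2-372. Input: enzyme final amount 10 nM. Medium: HEPES buffer, pH 7.5, plus ascorbate. Reagent: H3K9me3 peptide substrate, Fe(II), 2-oxoglutarate. Doses: single dose. Times: reaction 30 min RT, detection step 1 h RT. Measured by: LANCE TR-FRET. Evaluation: Fall in 671/618 emission ratio as inhibition.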

Sequence of Lysine-specific demethylase 4C (Homo sapiens) (Q9H3R0 2-372 limits assumed): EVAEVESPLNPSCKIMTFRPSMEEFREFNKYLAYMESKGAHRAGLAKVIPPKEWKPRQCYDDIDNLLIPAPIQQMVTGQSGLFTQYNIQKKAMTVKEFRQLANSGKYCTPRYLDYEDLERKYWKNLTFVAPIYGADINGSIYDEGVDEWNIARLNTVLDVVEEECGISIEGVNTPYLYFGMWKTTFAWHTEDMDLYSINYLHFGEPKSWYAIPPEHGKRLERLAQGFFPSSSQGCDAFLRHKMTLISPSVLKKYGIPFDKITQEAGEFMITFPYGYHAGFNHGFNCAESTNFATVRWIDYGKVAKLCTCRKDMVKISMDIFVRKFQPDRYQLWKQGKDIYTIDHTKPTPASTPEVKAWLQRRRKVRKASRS

inhibition, inactive:
CO[C@H]1CN(C)C(=O)c2ccc(NC(=O)Cc3ccccc3)cc2OC[C@@H](C)N(C(C)=O)C[C@H]1C -0.332%
CO[C@@H]1CN(C)C(=O)c2ccc(NC(C)=O)cc2OC[C@@H](C)N(CC2CC2)C[C@H]1C 2.5%
CCC(=O)N1[C@@H](CO)[C@@H](c2ccccc2)C12CN(C(=O)Cc1ccccc1)C2 7.87%
COc1ccc(C#Cc2ccc([C@H]3[C@H]4CN(C(=O)c5ccncc5)CC(=O)N4[C@H]3CO)cc2)cc1 -3.07%
COc1ccc2c3c(n(C)c2c1)[C@H](CO)N(C(=O)NC(C)C)CC31CN(CC2CCCCC2)C1 -0.934%
O=C(c1cnccn1)N1CC(=O)N2[C@H](C1)[C@@H](c1ccc(C#CC3CCCC3)cc1)[C@@H]2CO 7.28%
COc1ccc(CNC(=O)C[C@H]2CC[C@@H]3[C@H](COc4ccc(NC(=O)C5CC5)cc4C(=O)N3C)O2)cc1 0.0505%
CCNC(=O)C[C@@H]1CC[C@@H]2[C@H](COc3ccc(NS(=O)(=O)c4ccccc4C)cc3C(=O)N2C)O1 2.37%
Cc1noc(C)c1NC(=O)N[C@@H]1C=C[C@@H](CC(=O)Nc2ccccc2)O[C@H]1CO 1.04%
Cn1cnc(CCNC(=O)C[C@@H]2CC[C@H]3[C@@H](COC[C@@H](O)CN3C(=O)Nc3ccc(Cl)cc3)O2)c1 -0.915%
C[C@H](CO)N1C[C@H](C)[C@@H](CN(C)S(=O)(=O)c2ccccc2)Oc2ncc(C#Cc3ccccc3F)cc2C1=O -3.49%
C/C=C/c1ccc([C@H]2[C@@H](CO)N(C(=O)C3CC3)[C@@H]2CNC(=O)NC(C)C)cc1 0.927%
COCC(=O)Nc1ccc2c(c1)[C@H]1C[C@@H](CC(=O)NCc3ccccc3F)O[C@H](CO)[C@H]1O2 1.67%
O=C(C1CCOCC1)N1C[C@H]2[C@@H](c3ccccc31)[C@@H](CO)N2Cc1ccccc1 2.96%
COc1ccc2c3c(n(C)c2c1)[C@@H](CO)N(C(C)=O)CC31CCN(C(=O)C2CC2)CC1 -0.393%
CCCNC(=O)N(C)C[C@H]1Oc2cc(C#C[C@@H](C)O)ccc2S(=O)(=O)N([C@H](C)CO)C[C@H]1C 7.38%
O=C(C[C@@H]1CC[C@@H]2[C@H](COC[C@H](O)CN2Cc2cccc(C(F)(F)F)c2)O1)NCc1ccc(F)cc1 3.72%
COc1cccc(C(=O)Nc2ccc3c(c2)C(=O)N(C)[C@@H]2CC[C@@H](CC(=O)NCCCN4CCOCC4)O[C@@H]2CO3)c1 -0.807%
O=C(C[C@H]1CC[C@H]2[C@@H](COC[C@H](O)CN2S(=O)(=O)c2cccc(F)c2)O1)NC1CCC1 0.711%
CN(C)C(=O)C[C@@H]1C[C@@H]2c3cc(NC(=O)NC4CCCCC4)ccc3O[C@@H]2[C@H](CO)O1 -1.19%
CN(C)C(=O)[C@@H]1[C@@H](CO)[C@@H]2Cn3c(cccc3=O)[C@H]1N2C(=O)c1ccc(F)cc1 -1.64%
CS(=O)(=O)Nc1ccc2c(c1)[C@@H]1C[C@H](CC(=O)NCc3ccccn3)O[C@@H](CO)[C@@H]1O2 -0.895%
COc1ccc2c3c(n(C)c2c1)[C@@H](CO)N(C(=O)Nc1ccc(F)cc1)CC31CCN(C(=O)c2cccnc2)CC1 -1.49%
CCC(=O)Nc1ccc2c(c1)C(=O)N(C)C[C@H](OC)[C@H](C)CN(CCC(F)(F)F)[C@H](C)CO2 -0.234%
CC(C)NC(=O)N[C@H]1CC[C@@H](CCNC(=O)C2CCC2)O[C@@H]1CO -2.41%
C/C=C/c1ccccc1[C@@H]1[C@@H](C#N)N(C(=O)Cc2ccccn2)[C@H]1CO 0.483%
O=C(CC(F)(F)F)N1C[C@H]2[C@@H](c3ccccc31)[C@H](CO)N2C(=O)Cc1ccccc1 -2.83%
CO[C@H]1CN(C)C(=O)c2ccc(NC(C)=O)cc2OC[C@@H](C)N(C(=O)CN(C)C)C[C@@H]1C -0.377%
COc1ccc2c3c(n(C)c2c1)[C@@H](CO)N(C(=O)Nc1ccc(F)cc1)CC31CN(C(=O)NC(C)C)C1 -0.434%
CCC(=O)N[C@H]1CC[C@@H](CC(=O)NCC2CC2)O[C@@H]1CO -0.369%
COCC#Cc1ccc([C@H]2[C@H](CO)N3C(=O)CN(C(=O)Nc4ccccc4F)C[C@@H]23)cc1 0.262%
Cc1ccccc1S(=O)(=O)N1[C@H](CO)[C@@H](c2ccc(-c3ccccc3)cc2)[C@@H]1C#N -3.67%
C[C@@H]1CN([C@@H](C)CO)S(=O)(=O)c2ccc(C#Cc3ccc(F)cc3)cc2O[C@@H]1CN(C)CC1CC1 -2.29%
C[C@H]1CN([C@@H](C)CO)C(=O)c2cc(C#Cc3ccccc3F)cnc2O[C@@H]1CN(C)C(=O)C1CC1 -1.28%
CCCN(C)C[C@H]1Oc2ncc(-c3cccnc3)cc2C(=O)N([C@@H](C)CO)C[C@@H]1C -0.329%
O=C(c1ccccn1)N1CC2(C1)[C@@H](c1ccccc1)[C@@H](CO)N2C(=O)C1CCC1 -1.3%
CO[C@@H](CN(C)S(=O)(=O)c1ccccc1)[C@H](C)CN(Cc1ccccc1Cl)[C@H](C)CO 1.1%
CCC(=O)Nc1ccc2c(c1)C(=O)N(C)[C@H]1CC[C@H](CC(=O)NCC3CCCCC3)O[C@H]1CO2 -0.841%
O=C(C[C@H]1C=C[C@H](NC(=O)C2CCC2)[C@H](CO)O1)NCCCN1CCOCC1 1.01%
CO[C@@H]1CN(C)C(=O)c2cc(NC(=O)Nc3ccccc3F)ccc2OC[C@H](C)NC[C@H]1C 0.557%
CO[C@@H]1CN(C)C(=O)c2cc(NC(=O)C3CC3)ccc2OC[C@H](C)N(Cc2ccc(F)cc2)C[C@@H]1C -0.0715%

— PubChem BioAssay AID720574 (Broad Institute, 2013)
